# From ChEMBL document CHEMBL2429736, “Calix[4]arene methylenebisphosphonic acids as inhibitors of protein tyrosine phosphatase 1B” (Bioorg Med Chem Lett, 2013)
# pIC50, pKi: −log10 of the molar value. Calls of active or inactive are those of the source. The rule behind the calls is not given here.
# Columns and labels:
# [1] = target: T1, Tyrosine-protein phosphatase non-receptor type 2 (Homo sapiens, UniProt P17706); experiment: Inhibition of TCPTP (unknown origin) assessed as p-nitrophenyl phosphate conversion to p-nitrophenol after 10 mins by spectrophotometric analysis
# T1 sequence (P17706 whole entry): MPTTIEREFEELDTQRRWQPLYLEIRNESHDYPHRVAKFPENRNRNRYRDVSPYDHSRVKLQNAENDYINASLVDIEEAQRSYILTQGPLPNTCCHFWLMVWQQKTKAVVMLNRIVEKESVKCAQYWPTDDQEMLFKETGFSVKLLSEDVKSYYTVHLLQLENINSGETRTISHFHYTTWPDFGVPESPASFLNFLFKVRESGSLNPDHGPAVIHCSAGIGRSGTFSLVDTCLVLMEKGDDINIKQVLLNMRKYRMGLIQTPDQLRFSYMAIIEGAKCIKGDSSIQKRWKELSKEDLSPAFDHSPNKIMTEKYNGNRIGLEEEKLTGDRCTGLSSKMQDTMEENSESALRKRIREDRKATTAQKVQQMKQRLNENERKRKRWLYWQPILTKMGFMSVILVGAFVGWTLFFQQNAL
# Outline: (§1)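 p-Nitrophenyl phosphate substrate at 2 mM for TC-PTP and LAR, 1 mM for PTPbeta, 5 mM for CD45, 7 mM for SHP2. p-Nitrophenol release followed. IC50 read from dose-dependent curve as the concentration giving 50% activity after 10 min incubation.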
# [2] = target: T2, Receptor-type tyrosine-protein phosphatase C (Homo sapiens, UniProt P08575); experiment: Inhibition of CD45 (unknown origin) assessed as p-nitrophenyl phosphate conversion to p-nitrophenol after 10 mins by spectrophotometric analysis; outline: as §1
# T2 sequence (P08575 whole entry): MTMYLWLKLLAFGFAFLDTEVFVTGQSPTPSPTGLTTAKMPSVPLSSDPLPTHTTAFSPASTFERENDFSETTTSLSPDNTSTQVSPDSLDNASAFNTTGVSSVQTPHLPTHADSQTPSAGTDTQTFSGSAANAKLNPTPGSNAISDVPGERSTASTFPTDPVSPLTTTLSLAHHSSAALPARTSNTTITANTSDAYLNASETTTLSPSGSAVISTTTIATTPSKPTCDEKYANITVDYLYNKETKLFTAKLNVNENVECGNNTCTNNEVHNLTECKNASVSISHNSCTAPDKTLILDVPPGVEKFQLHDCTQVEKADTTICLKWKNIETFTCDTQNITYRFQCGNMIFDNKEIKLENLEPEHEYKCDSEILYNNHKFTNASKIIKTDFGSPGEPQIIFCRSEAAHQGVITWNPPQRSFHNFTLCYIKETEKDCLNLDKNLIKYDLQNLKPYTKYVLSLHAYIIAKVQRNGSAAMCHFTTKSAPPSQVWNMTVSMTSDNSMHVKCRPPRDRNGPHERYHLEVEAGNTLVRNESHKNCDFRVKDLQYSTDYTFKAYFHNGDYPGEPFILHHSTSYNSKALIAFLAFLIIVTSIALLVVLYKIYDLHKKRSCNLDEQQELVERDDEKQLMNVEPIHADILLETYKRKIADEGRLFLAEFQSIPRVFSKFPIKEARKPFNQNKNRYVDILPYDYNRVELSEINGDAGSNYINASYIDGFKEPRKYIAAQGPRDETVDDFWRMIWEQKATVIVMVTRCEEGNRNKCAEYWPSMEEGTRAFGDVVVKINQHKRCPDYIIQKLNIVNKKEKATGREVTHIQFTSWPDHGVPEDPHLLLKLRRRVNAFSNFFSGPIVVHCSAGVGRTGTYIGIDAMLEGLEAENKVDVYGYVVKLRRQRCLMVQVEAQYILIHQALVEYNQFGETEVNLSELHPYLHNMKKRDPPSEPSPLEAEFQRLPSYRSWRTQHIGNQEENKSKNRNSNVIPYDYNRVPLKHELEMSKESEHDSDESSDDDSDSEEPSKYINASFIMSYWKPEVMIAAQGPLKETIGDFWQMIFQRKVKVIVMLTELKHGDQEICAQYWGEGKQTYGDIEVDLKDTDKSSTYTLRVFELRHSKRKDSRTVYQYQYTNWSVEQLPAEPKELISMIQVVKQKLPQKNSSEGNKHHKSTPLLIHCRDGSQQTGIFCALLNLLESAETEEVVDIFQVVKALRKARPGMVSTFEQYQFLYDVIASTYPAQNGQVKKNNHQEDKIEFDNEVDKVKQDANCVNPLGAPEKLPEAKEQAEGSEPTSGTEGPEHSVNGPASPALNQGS
# [3] = target: T3, Tyrosine-protein phosphatase non-receptor type 1 (Homo sapiens, UniProt P18031); experiment: Inhibition of recombinant full length PTP1B (unknown origin) assessed as p-nitrophenyl phosphate conversion to p-nitrophenol after 10 mins by spectrophotometric analysis
# T3 sequence (P18031 whole entry): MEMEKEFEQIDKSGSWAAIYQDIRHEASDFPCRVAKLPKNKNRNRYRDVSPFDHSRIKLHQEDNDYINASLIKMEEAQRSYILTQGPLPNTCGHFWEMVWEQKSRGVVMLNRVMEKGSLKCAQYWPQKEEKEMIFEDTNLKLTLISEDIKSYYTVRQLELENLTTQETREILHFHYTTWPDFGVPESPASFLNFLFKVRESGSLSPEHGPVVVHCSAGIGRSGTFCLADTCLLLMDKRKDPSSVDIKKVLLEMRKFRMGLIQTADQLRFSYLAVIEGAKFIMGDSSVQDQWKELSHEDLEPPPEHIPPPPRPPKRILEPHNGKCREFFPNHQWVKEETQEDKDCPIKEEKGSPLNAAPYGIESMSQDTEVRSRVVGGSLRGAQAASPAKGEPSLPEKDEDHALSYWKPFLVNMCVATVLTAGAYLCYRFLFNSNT
# Outline: (§2)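 Recombinant full-length PTP1B (5 nM final) in 50 mM Bis-Tris pH 7.2, 100 mM NaCl, 1 mM DTT, 2 mM EDTA, 1 vol % DMSO, 2 mM p-nitrophenyl phosphate plus inhibitor. Mixture preincubated 5 min at 37 C, started by adding enzyme. p-Nitrophenol release followed. IC50 taken from dose-response curve as 50% activity loss after 10 min.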
# [4] = target: T4, Tyrosine-protein phosphatase non-receptor type 11 (Homo sapiens, UniProt Q06124); experiment: Inhibition of SHP2 (unknown origin) assessed as p-nitrophenyl phosphate conversion to p-nitrophenol after 10 mins by spectrophotometric analysis; outline: as §1
# T4 sequence (Q06124 whole entry): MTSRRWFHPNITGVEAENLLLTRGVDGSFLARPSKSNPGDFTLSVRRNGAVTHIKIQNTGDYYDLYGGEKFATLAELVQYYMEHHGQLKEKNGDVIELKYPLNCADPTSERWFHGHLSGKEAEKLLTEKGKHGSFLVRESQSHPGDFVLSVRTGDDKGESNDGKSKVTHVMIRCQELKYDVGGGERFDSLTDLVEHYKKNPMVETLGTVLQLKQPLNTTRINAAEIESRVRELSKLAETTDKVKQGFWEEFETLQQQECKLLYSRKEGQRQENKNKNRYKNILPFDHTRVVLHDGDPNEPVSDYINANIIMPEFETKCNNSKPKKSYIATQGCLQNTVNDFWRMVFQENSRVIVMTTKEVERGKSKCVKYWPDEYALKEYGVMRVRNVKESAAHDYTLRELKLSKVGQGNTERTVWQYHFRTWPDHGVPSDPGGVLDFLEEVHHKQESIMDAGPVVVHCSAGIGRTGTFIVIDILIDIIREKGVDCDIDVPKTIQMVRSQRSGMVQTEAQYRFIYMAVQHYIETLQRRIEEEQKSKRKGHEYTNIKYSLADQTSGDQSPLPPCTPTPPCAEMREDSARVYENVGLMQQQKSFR
# [5] = target: Receptor-type tyrosine-protein phosphatase F (Homo sapiens, UniProt P10586); experiment: Inhibition of LAR (unknown origin) assessed as p-nitrophenyl phosphate conversion to p-nitrophenol after 10 mins by spectrophotometric analysis; outline: as §1
# [6] = target: Receptor-type tyrosine-protein phosphatase beta (Homo sapiens, UniProt P23467); experiment: Inhibition of PTPbeta (unknown origin) assessed as p-nitrophenyl phosphate conversion to p-nitrophenol after 10 mins by spectrophotometric analysis; outline: as §1
# [7] = target: T3, Tyrosine-protein phosphatase non-receptor type 1; experiment: Inhibition of recombinant truncated PTP1B (unknown origin) using pTyr1146 as substrate assessed as inorganic phosphate level after 20 mins by spectrophotometric analysis
# Outline: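 Truncated recombinant PTP1B (40 nM) with 0.075 mM pTyr1146 in 50 mM Bis-Tris pH 7.2, 1.1 mM DTT, 0.1 M NaCl, 1 mM EDTA. Reaction started with enzyme, run 20 min at 37 C, stopped with malachite green, held 10 min at 37 C. Phosphate read at 620 nm against standard curve, corrected for no-enzyme, no-substrate and inhibitor blanks.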
# [8] = target: T5, Tyrosine-protein phosphatase non-receptor type 1 (Homo sapiens) (UniProt P18031); conditions: 50 uM
# T5 sequence (whole entry): T3 sequence (P18031 whole entry)
# [9] = target: T5, Tyrosine-protein phosphatase non-receptor type 1 (Homo sapiens); experiment: Inhibition of recombinant full length PTP1B (unknown origin) assessed as p-nitrophenyl phosphate conversion to p-nitrophenol up to 20 uM after 10 mins by spectrophotometric analysis; outline: as §2
# [10] = target: T3, Tyrosine-protein phosphatase non-receptor type 1; experiment: Reversible inhibition of recombinant full length PTP1B (unknown origin) assessed as p-nitrophenyl phosphate conversion to p-nitrophenol after 10 mins by spectrophotometric analysis; outline: as §2
# [11] = target: T6, Tyrosine-protein phosphatase non-receptor type 2 (Homo sapiens) (UniProt P17706); experiment: Inhibition of TCPTP (unknown origin) assessed as p-nitrophenyl phosphate conversion to p-nitrophenol by spectrophotometric analysis; conditions: TDE = time-dependent effect
# T6 sequence (whole entry): T1 sequence (P17706 whole entry)
# Homo sapiens [12] = species on record: Homo sapiens; experiment: Selectivity ratio of IC50 for TCPTP (unknown origin) to IC50 for recombinant full length PTP1B (unknown origin)
# [13] = target: T5, Tyrosine-protein phosphatase non-receptor type 1 (Homo sapiens); experiment: Inhibition of recombinant full length PTP1B (unknown origin) assessed as p-nitrophenyl phosphate conversion to p-nitrophenol by spectrophotometric analysis; conditions: TDE = time-dependent effect; outline: as §2
# Homo sapiens [14] = species on record: Homo sapiens; experiment: Selectivity ratio of IC50 for CD45 (unknown origin) to IC50 for recombinant full length PTP1B (unknown origin)
# [15] = target: T3, Tyrosine-protein phosphatase non-receptor type 1; experiment: Competitive inhibition of recombinant full length PTP1B (unknown origin) assessed as p-nitrophenyl phosphate conversion to p-nitrophenol by Lineweaver-Burk plot analysis
# Receptor-type tyrosine-protein phosphatase F, sequence (P10586 whole entry): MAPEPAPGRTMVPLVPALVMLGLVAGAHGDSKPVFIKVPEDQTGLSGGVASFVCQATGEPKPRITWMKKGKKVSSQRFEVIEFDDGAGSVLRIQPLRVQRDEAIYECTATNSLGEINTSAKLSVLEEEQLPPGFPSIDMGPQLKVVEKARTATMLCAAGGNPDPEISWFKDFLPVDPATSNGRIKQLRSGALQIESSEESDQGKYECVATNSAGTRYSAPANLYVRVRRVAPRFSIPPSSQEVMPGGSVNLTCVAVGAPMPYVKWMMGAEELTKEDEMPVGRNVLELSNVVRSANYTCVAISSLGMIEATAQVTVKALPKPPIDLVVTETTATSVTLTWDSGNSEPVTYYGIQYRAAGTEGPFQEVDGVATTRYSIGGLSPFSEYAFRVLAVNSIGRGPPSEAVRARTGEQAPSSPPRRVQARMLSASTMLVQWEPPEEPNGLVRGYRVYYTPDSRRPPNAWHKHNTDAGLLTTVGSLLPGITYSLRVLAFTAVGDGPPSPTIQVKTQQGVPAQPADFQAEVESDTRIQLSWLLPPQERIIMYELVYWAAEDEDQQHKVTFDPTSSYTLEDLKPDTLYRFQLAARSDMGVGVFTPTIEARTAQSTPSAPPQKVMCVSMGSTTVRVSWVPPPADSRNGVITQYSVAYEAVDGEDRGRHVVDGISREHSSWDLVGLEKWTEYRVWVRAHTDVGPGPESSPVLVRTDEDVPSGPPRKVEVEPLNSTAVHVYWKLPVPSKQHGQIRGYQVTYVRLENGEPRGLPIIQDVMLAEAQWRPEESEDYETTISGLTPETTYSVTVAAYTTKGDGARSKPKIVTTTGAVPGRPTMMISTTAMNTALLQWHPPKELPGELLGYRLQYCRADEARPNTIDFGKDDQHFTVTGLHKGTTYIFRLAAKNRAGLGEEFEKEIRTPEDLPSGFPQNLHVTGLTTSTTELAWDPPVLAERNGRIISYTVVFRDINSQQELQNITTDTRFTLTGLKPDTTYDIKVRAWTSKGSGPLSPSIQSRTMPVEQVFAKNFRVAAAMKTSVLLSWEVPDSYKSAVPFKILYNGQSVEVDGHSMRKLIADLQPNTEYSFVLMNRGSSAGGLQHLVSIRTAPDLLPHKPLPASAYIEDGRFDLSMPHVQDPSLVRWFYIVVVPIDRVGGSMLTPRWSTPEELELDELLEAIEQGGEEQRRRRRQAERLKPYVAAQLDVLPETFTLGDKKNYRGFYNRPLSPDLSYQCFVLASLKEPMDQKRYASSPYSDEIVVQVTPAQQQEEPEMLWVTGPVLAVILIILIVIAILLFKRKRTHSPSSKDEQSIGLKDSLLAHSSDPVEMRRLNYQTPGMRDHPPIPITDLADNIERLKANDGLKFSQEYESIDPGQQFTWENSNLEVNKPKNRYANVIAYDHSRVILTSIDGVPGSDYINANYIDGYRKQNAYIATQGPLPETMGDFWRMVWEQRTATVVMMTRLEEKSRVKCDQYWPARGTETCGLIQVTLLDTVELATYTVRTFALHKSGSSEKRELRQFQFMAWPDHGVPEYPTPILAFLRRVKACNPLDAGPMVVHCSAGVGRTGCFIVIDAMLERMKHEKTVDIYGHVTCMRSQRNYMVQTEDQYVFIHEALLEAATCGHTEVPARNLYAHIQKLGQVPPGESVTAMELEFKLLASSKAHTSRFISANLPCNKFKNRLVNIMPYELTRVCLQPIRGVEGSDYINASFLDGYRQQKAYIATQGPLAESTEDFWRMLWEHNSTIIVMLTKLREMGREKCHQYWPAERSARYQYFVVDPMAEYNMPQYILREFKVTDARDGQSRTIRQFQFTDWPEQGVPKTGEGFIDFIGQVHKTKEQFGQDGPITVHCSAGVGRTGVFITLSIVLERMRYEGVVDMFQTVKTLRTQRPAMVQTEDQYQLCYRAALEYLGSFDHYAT
# Receptor-type tyrosine-protein phosphatase beta, sequence (P23467 whole entry, the tested form may be a part): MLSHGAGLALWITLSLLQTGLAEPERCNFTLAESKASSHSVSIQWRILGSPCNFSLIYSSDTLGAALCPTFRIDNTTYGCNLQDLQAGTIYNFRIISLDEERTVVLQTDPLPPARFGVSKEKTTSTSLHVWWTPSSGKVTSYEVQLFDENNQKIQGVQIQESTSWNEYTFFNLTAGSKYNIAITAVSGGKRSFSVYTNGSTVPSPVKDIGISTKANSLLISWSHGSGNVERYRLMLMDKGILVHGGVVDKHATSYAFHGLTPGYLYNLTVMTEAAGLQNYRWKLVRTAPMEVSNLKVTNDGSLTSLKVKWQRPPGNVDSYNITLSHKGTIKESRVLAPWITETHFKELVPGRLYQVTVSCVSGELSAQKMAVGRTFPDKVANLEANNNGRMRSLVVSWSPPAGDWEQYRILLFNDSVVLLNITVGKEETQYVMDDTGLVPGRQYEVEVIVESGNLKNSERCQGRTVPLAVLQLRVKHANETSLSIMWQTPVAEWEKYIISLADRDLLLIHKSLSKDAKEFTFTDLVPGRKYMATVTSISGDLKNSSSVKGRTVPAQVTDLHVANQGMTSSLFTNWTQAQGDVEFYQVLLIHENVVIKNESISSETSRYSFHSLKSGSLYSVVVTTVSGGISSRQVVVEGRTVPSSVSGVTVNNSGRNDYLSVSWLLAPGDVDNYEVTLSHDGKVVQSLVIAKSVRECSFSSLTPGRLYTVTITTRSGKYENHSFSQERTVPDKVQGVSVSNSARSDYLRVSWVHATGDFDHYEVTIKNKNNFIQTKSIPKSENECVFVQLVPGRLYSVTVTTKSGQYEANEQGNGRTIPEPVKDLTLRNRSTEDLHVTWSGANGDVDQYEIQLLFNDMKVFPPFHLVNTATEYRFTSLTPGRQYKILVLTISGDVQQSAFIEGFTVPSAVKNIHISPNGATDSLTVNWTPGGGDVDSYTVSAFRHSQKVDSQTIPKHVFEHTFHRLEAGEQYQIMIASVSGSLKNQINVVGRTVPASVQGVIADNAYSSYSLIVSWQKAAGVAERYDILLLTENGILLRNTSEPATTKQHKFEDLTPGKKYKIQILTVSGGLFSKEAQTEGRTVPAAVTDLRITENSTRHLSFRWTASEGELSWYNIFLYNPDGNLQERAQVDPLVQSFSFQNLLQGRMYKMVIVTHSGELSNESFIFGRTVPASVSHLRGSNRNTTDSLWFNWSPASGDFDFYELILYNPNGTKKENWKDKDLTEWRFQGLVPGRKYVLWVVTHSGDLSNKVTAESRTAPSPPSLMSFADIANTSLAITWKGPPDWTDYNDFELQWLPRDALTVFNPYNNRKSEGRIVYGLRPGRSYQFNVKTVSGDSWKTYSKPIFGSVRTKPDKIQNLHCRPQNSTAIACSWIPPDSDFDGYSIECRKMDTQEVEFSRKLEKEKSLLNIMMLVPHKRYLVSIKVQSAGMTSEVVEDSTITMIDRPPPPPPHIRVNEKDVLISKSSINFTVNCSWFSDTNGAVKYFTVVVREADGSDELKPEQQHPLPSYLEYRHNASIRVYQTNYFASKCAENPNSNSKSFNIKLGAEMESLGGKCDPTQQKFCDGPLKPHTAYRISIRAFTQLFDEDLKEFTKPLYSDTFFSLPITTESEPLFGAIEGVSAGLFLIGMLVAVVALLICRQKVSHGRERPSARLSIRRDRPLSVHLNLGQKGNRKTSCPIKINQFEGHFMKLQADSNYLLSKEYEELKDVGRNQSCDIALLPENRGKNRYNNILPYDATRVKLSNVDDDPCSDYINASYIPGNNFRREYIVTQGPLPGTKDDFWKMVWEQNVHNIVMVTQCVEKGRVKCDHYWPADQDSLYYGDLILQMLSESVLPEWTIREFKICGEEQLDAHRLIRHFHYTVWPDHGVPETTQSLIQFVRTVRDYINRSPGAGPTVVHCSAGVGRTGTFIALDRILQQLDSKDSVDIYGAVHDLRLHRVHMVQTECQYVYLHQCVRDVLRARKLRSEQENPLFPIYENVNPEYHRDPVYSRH
SMILES,pIC50 [1],pIC50 [2],pIC50 [3],pIC50 [4],pIC50 [5],pIC50 [6],pIC50 [7],inhibition [8],inhibition [9],pKi [10],inhibition [11],Ratio IC50 (Homo sapiens [12]),inhibition [13],Ratio IC50 (Homo sapiens [14]),pKi [15]
CCCOc1c2cccc1Cc1cccc(c1O)Cc1cccc(c1OCCC)Cc1cccc(c1O)C2,–,–,–,–,–,–,–,–,inactive,–,–,–,–,–,–
CCCOc1c2cccc1Cc1cc(C(P(=O)(O)O)P(=O)(O)O)cc(c1O)Cc1cccc(c1OCCC)Cc1cc(C(P(=O)(O)O)P(=O)(O)O)cc(c1O)C2,5.31,4.66,5.60,5.59,< 4.00,–,5.41,–,–,–,–,–,–,–,–
CCCOc1c2cccc1Cc1cc(C(P(=O)(O)O)P(=O)(O)O)cc(c1O)Cc1cccc(c1OCCC)Cc1cccc(c1O)C2,5.03,5.24,5.92,5.74,< 4.00,4.89,5.43,–,–,6.13,tde,8,tde,4,6.01

# Continued, values first:
pIC50 [1],pIC50 [2],pIC50 [3],pIC50 [4],pIC50 [5],pIC50 [6],pIC50 [7],inhibition [8],inhibition [9],pKi [10],inhibition [11],Ratio IC50 (Homo sapiens [12]),inhibition [13],Ratio IC50 (Homo sapiens [14]),pKi [15],SMILES
4.66,4.23,5.08,5.04,< 4.00,4.92,5.14,–,–,–,–,–,–,–,–,CCCOc1c2cccc1Cc1cc(C(O)(P(=O)(O)O)P(=O)(O)O)cc(c1O)Cc1cccc(c1OCCC)Cc1cc(C(O)(P(=O)(O)O)P(=O)(O)O)cc(c1O)C2
–,–,–,–,–,–,–,inactive,–,–,–,–,–,–,–,NCCCC(O)(P(=O)(O)O)P(=O)(O)O
4.57,5.08,5.72,5.47,≤ 4.00,4.74,5.39,–,–,6.17,tde,14,tde,4,–,CCCOc1c2cccc1Cc1cc(C(O)(P(=O)(O)O)P(=O)(O)O)cc(c1O)Cc1cccc(c1OCCC)Cc1cccc(c1O)C2
